Data from ChEMBL document CHEMBL1131191, “De novo design, synthesis, and biological activities of high-affinity and selective non-peptide agonists of the delta-opioid receptor” (J Med Chem, 1998).

Key:
[1] = target: Mu-type opioid receptor (Rattus norvegicus, UniProt P33535); experiment: Binding affinity was measured against Opioid receptor mu 1 using [3H]-DAMGO as radioligand.
[2] = target: Mu-type opioid receptor (Cavia porcellus, UniProt P97266); experiment: Tested for electrically induced smooth muscle contractions from guinea pig ileum expressed in mu opioid receptors; type: functional, tissue-based
Mu-type opioid receptor (Cavia porcellus, UniProt P97266), sequence (P97266 whole entry): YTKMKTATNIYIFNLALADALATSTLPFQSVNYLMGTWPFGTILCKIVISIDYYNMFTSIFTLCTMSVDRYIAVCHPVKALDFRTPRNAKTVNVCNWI
How it was run: (§1)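 Electrically stimulated contractions of male Hartley guinea pig ileum longitudinal muscle–myenteric plexus (1 g tension, 0.4-ms pulses) or male ICR mouse vas deferens (0.5 g, 2.0-ms pulses, Mg-free Krebs). Baths at 37 °C, oxygenated Krebs, 0.1 Hz, supramaximal voltage. Agonist left 3 min. Percent inhibition of twitch height, IC50 from Hill fit, ≥4 tissues.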

[3] = target: Opioid receptors; mu & delta (Homo sapiens) (UniProt P41143+P35372); experiment: It is the ratio of EC50(mu receptor) to that of EC50 for(delta receptor); type: functional
Opioid receptors; mu & delta (Homo sapiens), sequence (P35372 whole entry, looked up): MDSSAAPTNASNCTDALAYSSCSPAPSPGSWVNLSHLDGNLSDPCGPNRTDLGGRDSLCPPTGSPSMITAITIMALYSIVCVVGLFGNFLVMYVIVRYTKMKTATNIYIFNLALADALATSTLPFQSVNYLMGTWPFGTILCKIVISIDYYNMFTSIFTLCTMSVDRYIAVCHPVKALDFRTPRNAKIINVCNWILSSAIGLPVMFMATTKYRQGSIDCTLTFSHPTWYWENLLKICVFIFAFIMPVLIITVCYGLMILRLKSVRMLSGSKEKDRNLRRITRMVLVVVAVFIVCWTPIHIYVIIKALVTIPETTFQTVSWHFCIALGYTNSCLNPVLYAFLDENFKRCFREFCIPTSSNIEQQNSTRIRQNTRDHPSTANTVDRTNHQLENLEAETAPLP
Opioid receptors; mu & delta (Homo sapiens), sequence (P41143 whole entry, looked up): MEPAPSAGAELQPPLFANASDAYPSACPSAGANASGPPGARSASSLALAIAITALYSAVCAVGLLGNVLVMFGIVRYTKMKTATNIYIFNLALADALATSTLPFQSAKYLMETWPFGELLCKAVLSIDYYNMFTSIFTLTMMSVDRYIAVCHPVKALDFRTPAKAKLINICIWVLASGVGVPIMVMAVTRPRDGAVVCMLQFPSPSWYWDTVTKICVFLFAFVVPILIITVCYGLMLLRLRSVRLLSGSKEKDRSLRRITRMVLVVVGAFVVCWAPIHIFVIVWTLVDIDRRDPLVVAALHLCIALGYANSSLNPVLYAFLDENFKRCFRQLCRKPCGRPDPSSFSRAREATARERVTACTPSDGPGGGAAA

[4] = target: Delta-type opioid receptor (Rattus norvegicus, UniProt P33533); experiment: Binding affinity was measured against Opioid receptor delta 1 using [3H]p-Cl-DPDPE as radioligand.
Delta-type opioid receptor (Rattus norvegicus, UniProt P33533), sequence (P33533 whole entry): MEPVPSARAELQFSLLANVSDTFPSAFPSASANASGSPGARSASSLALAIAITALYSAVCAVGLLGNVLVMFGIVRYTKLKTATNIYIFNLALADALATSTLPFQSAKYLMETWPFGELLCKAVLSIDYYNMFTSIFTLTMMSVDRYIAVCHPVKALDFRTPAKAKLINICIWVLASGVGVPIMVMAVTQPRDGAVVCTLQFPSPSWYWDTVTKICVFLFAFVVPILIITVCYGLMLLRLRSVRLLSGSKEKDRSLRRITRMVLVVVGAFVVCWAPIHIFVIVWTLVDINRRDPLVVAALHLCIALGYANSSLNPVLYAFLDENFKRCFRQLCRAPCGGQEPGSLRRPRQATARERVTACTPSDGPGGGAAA

[5] = target: Delta-type opioid receptor (Mus musculus, UniProt P32300); experiment: Tested for electrically induced smooth muscle contractions from mouse vas deferens expressed in delta opioid receptors; type: functional; how it was run: as §1
Delta-type opioid receptor (Mus musculus, UniProt P32300), sequence (P32300 whole entry): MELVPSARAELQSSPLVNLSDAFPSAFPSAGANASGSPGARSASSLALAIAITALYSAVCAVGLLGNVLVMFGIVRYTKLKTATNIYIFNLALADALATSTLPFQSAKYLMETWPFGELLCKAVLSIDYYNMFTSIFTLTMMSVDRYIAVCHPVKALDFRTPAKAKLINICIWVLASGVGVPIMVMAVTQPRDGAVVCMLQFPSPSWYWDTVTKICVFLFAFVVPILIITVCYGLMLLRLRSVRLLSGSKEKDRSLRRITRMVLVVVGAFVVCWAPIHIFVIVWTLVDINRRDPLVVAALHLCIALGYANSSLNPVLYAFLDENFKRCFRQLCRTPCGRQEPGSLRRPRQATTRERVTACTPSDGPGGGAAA

[6] = target: Mu-type opioid receptor (Cavia porcellus) (UniProt P97266); experiment: Tested for electrically induced smooth muscle contractions from guinea pig ileum expressed in mu opioid receptors at 60 uM; type: functional, tissue-based
Mu-type opioid receptor (Cavia porcellus), sequence (P97266 whole entry): as the sequence (P97266 whole entry) above

[7] = species: Cavia porcellus; experiment: mu-opioid receptor antagonistic activity was measured in guinea pig ileum.; type: functional
[8] = target: Delta-type opioid receptor (Homo sapiens, UniProt P41143); experiment: Binding affinity was measured against cloned human Opioid receptor delta 1 (wild-type,Wt)
Delta-type opioid receptor (Homo sapiens, UniProt P41143), sequence (P41143 whole entry): as the sequence (P41143 whole entry, looked up) above

Mu-type opioid receptor (Rattus norvegicus, UniProt P33535), sequence (P33535 whole entry): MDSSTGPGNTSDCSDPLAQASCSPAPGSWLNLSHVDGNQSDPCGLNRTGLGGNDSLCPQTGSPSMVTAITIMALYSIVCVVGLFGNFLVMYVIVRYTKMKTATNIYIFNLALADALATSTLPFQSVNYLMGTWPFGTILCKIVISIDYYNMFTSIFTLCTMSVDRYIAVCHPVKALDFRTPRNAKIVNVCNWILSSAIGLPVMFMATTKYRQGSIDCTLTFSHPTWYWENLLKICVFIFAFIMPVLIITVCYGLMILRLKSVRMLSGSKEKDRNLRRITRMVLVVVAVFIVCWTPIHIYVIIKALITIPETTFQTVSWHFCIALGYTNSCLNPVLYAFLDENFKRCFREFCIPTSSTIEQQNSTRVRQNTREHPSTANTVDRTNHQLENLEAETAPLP

Compound	IC50 [1]	EC50 [2]	IC50 [4]	EC50 [5]	other results
Oc1cccc(C(c2ccccc2)N2CCN(Cc3ccccc3)CC2)c1 (centres undefined)	500 nM	1250 nM	34 nM	174 nM	Selectivity [3]: 7.1
CC(C)(C)c1ccc(C(c2cccc(O)c2)N2CCN(Cc3ccccc3)CC2)cc1 (single isomer, unassigned; (-))		7600 nM		360 nM	
CC(c1cccc(O)c1)N1CCN(Cc2ccccc2)CC1 (centres undefined)	780 nM		610 nM		
Cc1cc(O)cc(C)c1[C@@H](C)[C@H](N)C(=O)N[C@H]1C(=O)NCC(=O)N[C@@H](Cc2ccccc2)C(=O)N[C@@H](C(=O)O)C(C)(C)SSC1(C)C	4300 nM		5 nM	1.8 nM	inhibition [6]: 0%; Selectivity [3]: > 33000; IC50 [7]: 5000 nM
C=CCN1C[C@H](C)N([C@H](c2ccc(C(=O)N(CC)CC)cc2)c2cccc(OC)c2)C[C@H]1C [SNC-80]	2500 nM				
CC(C)CC(c1cccc(O)c1)N1CCN(Cc2ccccc2)CC1 (centres undefined)	2100 nM		420 nM		
CC(C)(C)c1ccc(C(c2cccc(O)c2)N2CCN(Cc3ccccc3)CC2)cc1 (stereo in doubt)		39000 nM		85 nM	IC50 [8]: 5.51 nM
Oc1cccc(C(c2ccc(-c3ccccc3)cc2)N2CCN(Cc3ccccc3)CC2)c1 (centres undefined)	27000 nM		31 nM		
CC(C)(C)c1ccc(C(c2cccc(O)c2)N2CCN(Cc3ccccc3)CC2)cc1 (single isomer, unassigned; (+))		3000 nM		210 nM	
C=CCN1C[C@H](C)N([C@H](c2ccc(C(=O)N(CC)CC)cc2)c2cccc(O)c2)C[C@H]1C			0.31 nM		
COc1cccc(C(c2ccc(C(C)(C)C)cc2)N2CCN(Cc3ccccc3)CC2)c1 (centres undefined)	> 8000 nM		1800 nM		
Oc1cccc(CN2CCN(Cc3ccccc3)CC2)c1			6400 nM		
